Laboratory results as given in ChEMBL document CHEMBL4229342, “Synthesis of novel proxyphylline derivatives with dual Anti-Candida albicans and anticancer activity” (Eur J Med Chem, 2018).
The source made the active and inactive calls. The calls are words filed in the database; no cut-off is given here.

Legend:
Candida albicans [1] = experiment: Ratio of MFC for fungicidal activity against Candida albicans ATCC 90028 assessed as reduction in cell viability in RPMI medium in presence of sorbitol to MFC for fungicidal activity against Candida albicans ATCC 90028 assessed as reduction in cell viability in RPMI medium in absence of sorbitol; assay type: functional
Candida albicans [2] = experiment: Disruption of cell wall in Candida albicans SC5314 assessed as decrease in chitin level by measuring chitin mean staining index at 0.07 uM after 18 hrs by calcofluor white staining-based flow cytometric analysis (reference value: 496 +/- 51); assay type: functional
Candida albicans [3] = experiment: Induction of apoptosis in Candida albicans ATCC 90028 planktonic forms assessed as increase in DNA damage at 4 ug/ml by ethidium bromide staining based gel electrophoresis and confocal laser scanning microscopy; assay type: functional, organism-based
Candida albicans [4] = experiment: Induction of endochitinase release in Candida albicans ATCC 90028 assessed as p-nitrophenyl release from triacetylochitotriose substrate A at 20 uM by chitinolytic activity assay; assay type: functional, organism-based
Candida albicans [5] = experiment: Antibiofilm activity in Candida albicans ATCC 90028 assessed as early apoptotic morphological changes by measuring crescent-shaped nuclei at 20 uM after 18 hrs by acridine orange/ethidium bromide staining-based confocal laser scanning fluorescence microscopic analysis; assay type: functional
Outline: (§1)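 Unfixed biofilm cells were dual-stained in situ with acridine orange and ethidium bromide, each at 100 µg/mL. Confocal fluorescence and DIC imaging scored green AO nuclei, crescent-shaped chromatin, reddish-orange late apoptotic/necrotic cells and EB uptake, against untreated control biofilm. […]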

Candida albicans [6] = experiment: Antifungal activity against Candida albicans ATCC 90028 infected in Galleria mellonella larvae infected with 20 uM compound pre-treated cell suspensions assessed as reduction in fat body formation in dark for 144 hrs at 30 degC and measured every 24 hrs by hematoxylin and eosin staining-based light microscopic analysis; assay type: functional, organism-based
Candida albicans [7] = experiment: Induction of apoptosis in Candida albicans ATCC 90028 planktonic forms assessed as increase in DNA damage at 1 ug/ml by ethidium bromide staining based gel electrophoresis and confocal laser scanning microscopy; assay type: functional, organism-based
Candida albicans [8] = experiment: Effect on dilpoid nuclei level in Candida albicans ATCC 90028 planktonic forms at 128 ug/ml by ethidium bromide staining based gel electrophoresis and confocal laser scanning microscopy; assay type: functional, organism-based
Candida albicans [9] = experiment: Antifungal activity against Candida albicans ATCC 90028 infected in Galleria mellonella larvae infected with 31 uM compound pre-treated cell suspensions assessed as cocoon formation incubated in dark for 144 hrs at 30 degC and measured every 24 hrs (reference value: 65%); assay type: functional
Candida albicans [10] = experiment: Antibiofilm activity in Candida albicans ATCC 90028 assessed as early apoptotic morphological changes by measuring crescent-shaped nuclei at 248 uM after 18 hrs by acridine orange/ethidium bromide staining-based confocal laser scanning fluorescence microscopic analysis; assay type: functional; outline: as §1

Row | Compound | Ratio (Candida albicans [1]) | Activity_index (Candida albicans [2]) | Activity (Candida albicans [3]) | Activity (Candida albicans [4]) | fold change (FC) (Candida albicans [5]) | Activity (Candida albicans [6]) | Activity (Candida albicans [7]) | Activity (Candida albicans [8]) | Activity (Candida albicans [9]) [%] | fold change (FC) (Candida albicans [10])
1 | CC(Cn1cnc2c1c(=O)n(C)c(=O)n2C)OCc1cn(CCCn2nc3c(Br)c(Br)c(Br)c(Br)c3n2)nn1 (stereo not given) | 2 | 53 | Active | inactive | 2 | Active |  |  |  | 
2 | CC(CN1c2ccccc2Sc2ccccc21)OC(=O)OC(C)Cn1cnc2c1c(=O)n(C)c(=O)n2C (stereo not given) |  |  |  |  |  |  | inactive | inactive | 98 | 2
